Assay results published in ChEMBL document CHEMBL4765486, “Novel Nonsecosteroidal Vitamin D Receptor Modulator Combined with Gemcitabine Enhances Pancreatic Cancer Therapy through Remodeling of the Tumor Microenvironment” (J Med Chem, 2021).
pIC50: −log10 of the molar value. The source made the active and inactive calls. Unless noted, no cut-off for these calls is given here.

Columns and labels:
Mus musculus [1] = test: (§1) Inhibition of GFP-tagged rat LTC-14 cells activation in BALB/c nude mouse xenografted along with luciferase-tagged DSL-6A/C1-Luc cells assessed as reduction in alpha-smooth muscle actin expression in tumor at 500 ug/kg, ip administered once every 3 days for 12 days coadministered with gemcitabine at 100 mg/kg by DAPI staining based laser confocal scanning microscopy; assay type: functional, organism-based; settings: dose 500.0 µg/kg, time 12.0 day
In short: (§2)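 Tumours were taken from orthotopic co-inoculated nude mice given gemcitabine 100 mg/kg plus compound (500 μg/kg) or calcipotriol (60 μg/kg) ip for 12 days. Sections were fixed in 4% PFA, permeabilised with 0.5% Triton X-100 and blocked in 5% BSA. They were incubated with anti-α-SMA overnight at 4 °C, then an Alexa Fluor 594 secondary for 1 h at 37 °C, DAPI-counterstained and imaged by confocal microscopy.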

LTC-14 [2] = test: Inhibition of rat LTC-14 cells activation assessed as inhibition of Fgf mRNA expression at 0.5 uM treated under conditioned media of DSL-6A/C1 cells for 24 hrs by q-PCR analysis; assay type: functional, cell-based
In short: (§3)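 LTC-14 PSCs were exposed for 24 h to conditioned medium from rat DSL-6A/C1 cancer cells containing compound at 0.5 μM. Pdgfa, Pdgfb, Fgf2, Hgf and Periodin mRNA were quantified by RT-qPCR. Three repeats, mean ± SD versus CM alone.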

DSL-6A/C1 [3] = test: (§4) Potentiation of gemcitabine-induced antitumor activity against luciferase-tagged rat DSL-6A/C1 cells and GFP-tagged LTC-14 cells co-inoculated in orthotropic xenograft BALB/c nude mouse model of pancreatic cancer assessed as reduction in tumor volume at 500 ug/kg, ip administered once every 3 days for 12 days coadministered with gemcitabine at 100 mg/kg and measured after 3 days post last dose by IVIS optical imaging analysis; assay type: functional, organism-based; settings: dose 500.0 µg/kg, time 12.0 day
In short: (§5)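 DSL-6A/C1-luci and LTC-14-GFP cells were co-inoculated orthotopically into the pancreas of nude mice, n=5 per group. Treatment began 7 days after grafting (methods) or 14 days (text). Gemcitabine 100 mg/kg ip every 3 days, alone or with compound 500 μg/kg or calcipotriol 60 μg/kg in ethanol/polyoxyethylene castor oil/saline (1:1:18), for 12 days. Tumour growth was followed by bioluminescence imaging.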

LTC-14 [4] = test: Inhibition of rat LTC-14 cells interaction with DSL-6A/C1 cells in conditioned media assessed as inhibition of PDGF-A protein expression at 0.5 uM measured after 24 hrs by Western blot analysis; assay type: functional, cell-based
In short: (§6)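 LTC-14 cells were treated for 24 h with DSL-6A/C1 conditioned medium plus compound (0.5 μM). Proteins were separated on 10% SDS-PAGE, transferred to PVDF and probed with rabbit anti-PDGF-A or anti-POSTN, with β-actin as loading reference.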

LTC-14 [5] = test: Inhibition of rat LTC-14 cells activation assessed as inhibition of PDGFB mRNA expression at 0.5 uM treated under conditioned media of DSL-6A/C1 cells for 24 hrs by q-PCR analysis; assay type: functional, cell-based; in short: as §3
LTC-14 [6] = test: Inhibition of rat LTC-14 cells activation assessed as inhibition of PDGFA mRNA expression at 0.5 uM treated under conditioned media of DSL-6A/C1 cells for 24 hrs by q-PCR analysis; assay type: functional, cell-based; in short: as §3
[7] = biological target: T1, Vitamin D3 receptor (Homo sapiens) (UniProt P11473); test: Agonist activity at VDR (unknown origin) expressed in HEK293 cells co-transfected with pGL4.27-SPP3-Luc and CMV-hRXRalpha and pCMX-Renilla plasmids after 24 hrs by dual luciferase reporter gene assay; assay type: cell-based; settings: filed as agonist, dose 0.0001-1 µM
T1 sequence (whole entry): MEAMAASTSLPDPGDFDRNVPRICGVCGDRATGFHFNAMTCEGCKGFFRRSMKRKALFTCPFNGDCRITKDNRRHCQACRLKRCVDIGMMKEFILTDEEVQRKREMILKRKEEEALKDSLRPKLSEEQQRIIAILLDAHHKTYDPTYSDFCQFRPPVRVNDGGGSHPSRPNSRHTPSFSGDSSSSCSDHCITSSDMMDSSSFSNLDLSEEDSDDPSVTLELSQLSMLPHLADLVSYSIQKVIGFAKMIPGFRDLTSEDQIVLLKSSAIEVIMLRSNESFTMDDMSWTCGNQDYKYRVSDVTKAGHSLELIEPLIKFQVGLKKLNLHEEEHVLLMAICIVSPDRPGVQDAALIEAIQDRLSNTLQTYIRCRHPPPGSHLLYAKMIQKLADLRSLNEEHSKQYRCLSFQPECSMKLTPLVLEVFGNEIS
In short: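 HEK293 cells in 48-well plates were transfected per well with 40 ng TK-Spp×3-LUC reporter, 20 ng pCMX-Renilla, 30 ng pENTER-CMV-hRXRα and 100 ng pCMX-VDR using Lipofectamine 2000. Compounds were added 8 h post-transfection, and dual-luciferase activity was read 24 h later. Firefly signal was normalised to Renilla. The experiment was run three times.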

LTC-14 [8] = test: Inhibition of rat LTC-14 cell activation assessed decrease in TGF-beta1 induced Colla1 mRNA expression at 0.5 uM incubated for 24 hrs by q-PCR analysis; assay type: functional
In short: (§7)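 Immortalized rat PSC line LTC-14, about 1×10^5 cells per well, was grown 24 h at 37 °C in 5% CO2. Cells then received compound (0.5 μM) plus TGF-β1 for 24 h; TGF-β1 is stated as 0.5 ng/mL in the text and 5 ng/mL in the methods. Col1a1 and Acta2 mRNA were measured by RT-qPCR. Mean ± SD versus TGF-β1 alone.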

DSL-6A/C1 [9] = test: Antiproliferative activity against rat DSL-6A/C1 cells assessed as reduction in cell viability at 0.5 uM treated with conditioned media of LTC-14 cells for 24 hrs by MTT assay; assay type: functional, cell-based
In short: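 Rat pancreatic cancer DSL-6A/C1 cells were cultured in supernatant from LTC-14 PSCs (PSC-CM) with compound added at 0.5 μM for 24 h. Viability was then read by MTT: 4 h incubation with MTT (5 mg/mL stock), absorbance at 570 nm. Run in triplicate, compared with PSC-CM alone.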

LTC-14 [10] = test: Inhibition of rat LTC-14 cells interaction with DSL-6A/C1 cells in conditioned media assessed as inhibition of POSTN protein expression at 0.5 uM measured after 24 hrs by Western blot analysis; assay type: functional, cell-based; in short: as §6
[11] = Cytotoxicity against rat LTC-14 cells assessed as reduction in cell proliferation incubated for 24 hrs by MTT assay; assay type: cell-based; settings: LTC-14, 24 h
LTC-14 [12] = test: Inhibition of rat LTC-14 cells activation assessed decrease in TGF-beta1 induced Acta2 mRNA expression at 0.5 uM incubated for 24 hrs by q-PCR analysis; assay type: functional, cell-based; in short: as §7
Vitamin D3 receptor = biological target: T2, Vitamin D3 receptor (Homo sapiens, UniProt P11473); test: Binding affinity to VDR (unknown origin) by fluorescence polarization assay
T2 sequence (P11473 whole entry): T1 sequence (whole entry)
In short: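 Competitive VDR binding was measured by PolarScreen fluorescence polarization, in triplicate.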

LTC-14 [13] = test: Inhibition of rat LTC-14 cells activation assessed as inhibition of Periodin-mRNA expression at 0.5 uM treated under conditioned media of DSL-6A/C1 cells for 24 hrs by q-PCR analysis; assay type: functional, cell-based; in short: as §3
[14] = biological target: T1, Vitamin D3 receptor (Homo sapiens); test: Binding affinity to VDR (unknown origin) at 1 uM by fluorescence polarization assay relative to calcipotriol; settings: filed as agonist
In short: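 PolarScreen VDR competitor fluorescence polarization assay with compounds at 1 μM in triplicate. Read-out used 535 nm excitation and 590 nm emission filters.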

LTC-14 [15] = test: Inhibition of rat LTC-14 cells activation assessed decrease in TGF-beta1 induced collagen 1 protein expression at 0.5 uM incubated for 24 hrs by Western blot analysis; assay type: functional, cell-based
In short: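 LTC-14 cells were treated for 24 h with compound (0.5 μM) plus TGF-β1 (0.5 ng/mL in the text, 5 ng/mL in the methods). Lysates were run on 10% SDS-PAGE, transferred to PVDF and probed with rabbit anti-collagen I, with β-actin as reference. Bands were quantified by densitometry versus TGF-β1 alone.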

[16] = Cytotoxicity against rat DSL-6A/C1 cells assessed as reduction in cell proliferation at 0.5 uM incubated for 24 hrs by MTT assay; assay type: cell-based; settings: dsl-6a/c1, 24 h
DSL-6A/C1 [17] = test: Antiproliferative activity against rat DSL-6A/C1 cells assessed as reduction in cell viability at 0.5 uM incubated for 24 hrs compound treated LTC-14-CM cells by MTT assay; assay type: functional, cell-based
In short: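 LTC-14 PSCs were pretreated with compound for 24 h. Their collected supernatant was used to culture DSL-6A/C1 cells, and proliferation was read by MTT: 4 h incubation with MTT (5 mg/mL stock), absorbance at 570 nm. Run in triplicate, compared with untreated PSC-CM.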

LTC-14 [18] = test: Inhibition of rat LTC-14 cells activation assessed as inhibition of Hgf mRNA expression at 0.5 uM treated under conditioned media of DSL-6A/C1 cells for 24 hrs by q-PCR analysis; assay type: functional, cell-based; in short: as §3
LTC-14 [19] = test: Inhibition of rat LTC-14 cells activation assessed as reduction in ECM deposition resulting in doxorubicin accumulation in PSC spheres pretreated with compounds followed by doxorubicin addition by laser confocal microscopy analysis; assay type: functional, cell-based
In short: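 LTC-14 cells were grown in 3D culture to form PSC spheres and treated with compounds. Fluorescent doxorubicin was then added, and its penetration into the spheres was imaged by laser confocal microscopy. Three repeats, versus untreated control.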

Mus musculus [20] = test: as §1, with “60” for “500”, “mg/kg and measured after 3 days post last dose and” for “mg/kg”; assay type: functional, organism-based; settings: dose 60.0 µg/kg, time 12.0 day; in short: as §2
DSL-6A/C1 [21] = test: as §4, with “against” for “against luciferase-tagged”, “DSL-6A/C1-Luc” for “DSL-6A/C1”, “LTC-14-GFP” for “GFP-tagged LTC-14”, “60” for “500”; assay type: functional, organism-based; settings: dose 60.0 µg/kg, time 12.0 day; in short: as §5
DSL-6A/C1 [22] = settings: Rattus norvegicus, dose 100.0 mg/kg, time 12.0 day

With `CCN(CC)CCCNC(=O)c1ccc(C(CC)(CC)c2ccc(OCCC(C)(C)O)c(C)c2)n1CC` the inhibition (Mus musculus [1]) was “Active”, the inhibition (LTC-14 [2]) was “Active” and the TGI (DSL-6A/C1 [3]) was “Active”. For the same compound, the inhibition (LTC-14 [4]) was “Active”, the inhibition (LTC-14 [5]) was “Active” and the inhibition (LTC-14 [6]) was “Active”. For the same compound, the Activity [7] was “Dose-dependent effect”, the inhibition (LTC-14 [8]) was “Active” and the Activity (DSL-6A/C1 [9]) was “inactive”. The inhibition (LTC-14 [10]) was “Active”, the pIC50 [11] was under 5.00 and the inhibition (LTC-14 [12]) was “Active”. For the same compound, the pIC50 (Vitamin D3 receptor) was 7.03, the inhibition (LTC-14 [13]) was “Active” and the RBA [14] was 85%. The inhibition (LTC-14 [15]) was “Active”, the Activity [16] was “Non-Toxic” and the Activity (DSL-6A/C1 [17]) was “Active”. The inhibition (LTC-14 [18]) was “Active” and the inhibition (LTC-14 [19]) was “Active”.
In the case of `C=C1/C(=C/C=C2\CCC[C@]3(C)[C@@H]([C@H](C)/C=C/[C@@H](O)C4CC4)CC[C@@H]23)C[C@@H](O)C[C@@H]1O`, the inhibition (Mus musculus [20]) was “Active”, the Activity [7] was “Dose-dependent effect” and the inhibition (LTC-14 [8]) was “Active”. The Activity (DSL-6A/C1 [21]) was “Active”, the pIC50 [11] was under 5.00 and the inhibition (LTC-14 [12]) was “Active”. The inhibition (LTC-14 [15]) was “Active” and the Activity [16] was “Non-Toxic”.
In the case of `Nc1ccn([C@@H]2O[C@H](CO)[C@@H](O)C2(F)F)c(=O)n1`, the TGI (DSL-6A/C1 [22]) was “inactive”.
